From ChEMBL document CHEMBL4052683, “The discovery of benzoxazine sulfonamide inhibitors of NaV1.7: Tools that bridge efficacy and target engagement” (Bioorg Med Chem Lett, 2017)
pIC50: −log10 of the molar value. Activity calls are given as the source filed them. The calls are words filed in the database; no cut-off is given here.

Assays:
Plasma [1] = assay: Unbound plasma concentration in Sprague-Dawley rat model of formalin-induced nociception behavior at 100 mg/kg, po; format: ADME, organism-based; conditions: in vivo
Summary of the method: (§1)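 Total phase II formalin-induced flinches were scored. Unbound plasma concentration was determined at each dose and related to the rat NaV1.7 IC50.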

[2] = Oral bioavailability in rat at 10 mg/kg by LC-MS/MS method; format: ADME, organism-based; conditions: in vivo
Plasma [3] = assay: Plasma concentration in C57BL/6 mouse model of histamine-induced pruritus at 100 mg/kg, po; format: ADME, organism-based; conditions: in vivo
Summary of the method: (§2)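 Male C57BL/6 mice got 30, 60 or 100 mg/kg PO in 30% hydroxypropyl β-cyclodextrin, pH 10.0, 120 min before the test. Histamine (8.15mM) was given intradermally to the nape of the neck just before testing, and scratch bouts were counted over 0–30 min. Diphenhydramine 30 mg/kg PO in water, 90 min before, served as control. Unbound plasma concentrations were measured.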

[4] = Ratio of unbound plasma concentration in Sprague-Dawley rat model of formalin-induced nociception behavior at 30 mg/kg, po to IC50 for rat Nav1.7 by whole cell voltage clamp method; summary of the method: as §1
Plasma [5] = assay: Plasma concentration in Sprague-Dawley rat model of formalin-induced nociception behavior at 100 mg/kg, po; format: ADME, organism-based; conditions: in vivo
Summary of the method: (§3)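 Sprague Dawley rats got 10, 30 or 100 mg/kg PO in 30% (w/v) hydroxypropyl β-cyclodextrin, pH 10.0 with KOH. Total phase II formalin-induced flinches were counted. Morphine sulfate 2 mg/kg SC served as control. Unbound plasma levels were measured and compared with the rat NaV1.7 IC50.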

[6] = molecular target: Histamine H1 receptor (Homo sapiens) (UniProt P35367); assay: Displacement of [3H]pyrilamine from human recombinant histamine H1 receptor expressed in HEK293 cells at 10 uM by radioligand displacement assay; format: cell-based
Chain of Histamine H1 receptor (Homo sapiens) (P35367 whole entry): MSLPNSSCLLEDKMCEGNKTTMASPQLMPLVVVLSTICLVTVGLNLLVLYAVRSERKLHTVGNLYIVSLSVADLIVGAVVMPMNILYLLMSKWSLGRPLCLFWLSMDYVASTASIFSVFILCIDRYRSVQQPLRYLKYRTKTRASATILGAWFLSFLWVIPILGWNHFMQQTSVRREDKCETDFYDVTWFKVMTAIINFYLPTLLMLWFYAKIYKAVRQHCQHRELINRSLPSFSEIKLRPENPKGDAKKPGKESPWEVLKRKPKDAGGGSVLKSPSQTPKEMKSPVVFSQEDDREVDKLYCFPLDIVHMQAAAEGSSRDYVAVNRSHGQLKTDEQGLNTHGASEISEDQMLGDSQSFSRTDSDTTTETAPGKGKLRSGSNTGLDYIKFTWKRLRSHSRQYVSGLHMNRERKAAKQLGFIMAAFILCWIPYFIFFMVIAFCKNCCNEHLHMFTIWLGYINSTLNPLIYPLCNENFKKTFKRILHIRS

[7] = Half life in rat at 10 mg/kg, po by LC-MS/MS method; format: ADME, organism-based; conditions: in vivo
Plasma [8] = assay: Plasma concentration in C57BL/6 mouse model of formalin-induced nociception behavior at 30 mg/kg, po; format: ADME, organism-based; conditions: in vivo
Summary of the method: (§4)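 Male C57BL/6 mice got 30, 60 or 100 mg/kg PO in 30% (w/v) hydroxypropyl β-cyclodextrin in water, pH 10.0 with KOH. Formalin (2%) was injected subcutaneously into the dorsal hind paw, and total phase II paw licking and lifting were scored. Morphine sulfate 3 mg/kg SC served as control. Unbound plasma concentration was divided by the mouse NaV1.7 IC50.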

Mus musculus [9] = assay: Analgesic activity in C57BL/6 mouse model of formalin-induced nociception behavior assessed as reduction in formalin-evoked paw lifting/licking at 100 mg/kg, po; format: functional; summary of the method: as §4
Plasma [10] = assay: Unbound plasma concentration in C57BL/6 mouse model of formalin-induced nociception behavior at 60 mg/kg, po; format: ADME, organism-based; conditions: in vivo
Summary of the method: (§5)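 The formalin arm received 2% formalin subcutaneously into the dorsal hind paw, and total phase II licking and lifting was scored. The pruritus arm was dosed 120 min before histamine (8.15mM, intradermal, nape of neck), and scratch bouts were counted over 0-30 min. Unbound plasma concentration was determined at each dose.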

[11] = Protein binding in rat plasma at 5 uM by ultracentrifugation and LC-MS/MS method; format: ADME, cell-free; conditions: read-out: PPB (converted)
[12] = Ratio of unbound plasma concentration in C57BL/6 mouse model of formalin-induced nociception behavior at 30 mg/kg, po to IC50 for mouse Nav1.7 by whole cell voltage clamp method; summary of the method: as §4
Plasma [13] = assay: Plasma concentration in C57BL/6 mouse model of histamine-induced pruritus at 30 mg/kg, po; format: ADME, organism-based; conditions: in vivo; summary of the method: as §2
[14] = Unbound fraction in mouse plasma at 5 uM by ultracentrifugation and LC-MS/MS method; format: ADME, cell-free
Plasma [15] = assay: Plasma concentration in C57BL/6 mouse model of histamine-induced pruritus at 60 mg/kg, po; format: ADME, organism-based; conditions: in vivo; summary of the method: as §2
[16] = Ratio of unbound plasma concentration in C57BL/6 mouse model of histamine-induced pruritus at 60 mg/kg, po to IC50 for mouse Nav1.7 by whole cell voltage clamp method; summary of the method: as §5
[17] = Clearance in rat at 0.5 mg/kg, iv by LC-MS/MS method; format: ADME, organism-based; conditions: in vivo
Summary of the method: (§6)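 Male rats got 0.5 mg/kg IV as a DMSO solution. Unbound clearance was taken as rat clearance divided by the unbound fraction from equilibrium dialysis.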

[18] = Unbound fraction in rat plasma at 5 uM by ultracentrifugation and LC-MS/MS method; format: ADME, cell-free
Mus musculus [19] = assay: Anti-pruritic activity in C57BL/6 mouse model of histamine-induced pruritus assessed as reduction in histamine-induced scratching at 30 mg/kg, po dosed 120 mins before test; format: functional; summary of the method: as §2
[20] = molecular target: Histamine H3 receptor (Homo sapiens) (UniProt Q9Y5N1); assay: Displacement of [3H]N-alpha-Me-histamine from human recombinant histamine H3 receptor expressed in CHO cells at 10 uM by radioligand displacement assay; format: cell-based
Chain of Histamine H3 receptor (Homo sapiens) (Q9Y5N1 whole entry): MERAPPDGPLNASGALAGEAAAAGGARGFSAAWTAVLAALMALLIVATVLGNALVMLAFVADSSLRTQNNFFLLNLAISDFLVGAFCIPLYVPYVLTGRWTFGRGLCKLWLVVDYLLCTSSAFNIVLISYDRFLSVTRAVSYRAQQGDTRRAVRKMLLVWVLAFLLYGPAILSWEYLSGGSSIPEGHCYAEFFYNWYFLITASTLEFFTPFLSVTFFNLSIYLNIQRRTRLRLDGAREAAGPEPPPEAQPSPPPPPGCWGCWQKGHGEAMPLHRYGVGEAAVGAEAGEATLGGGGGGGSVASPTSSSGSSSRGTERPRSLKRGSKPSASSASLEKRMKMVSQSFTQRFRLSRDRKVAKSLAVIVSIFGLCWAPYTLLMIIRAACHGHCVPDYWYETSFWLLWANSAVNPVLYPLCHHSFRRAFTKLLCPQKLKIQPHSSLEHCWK

[21] = AUC (infinity) in rat at 0.5 mg/kg, iv by LC-MS/MS method; format: ADME, organism-based; design: dose 0.5 mg/kg, time infinity, route intravenous; conditions: in vivo; summary of the method: as §6
Plasma [22] = assay: Plasma concentration in Sprague-Dawley rat model of formalin-induced nociception behavior at 10 mg/kg, po; format: ADME, organism-based; conditions: in vivo; summary of the method: as §3
Mus musculus [23] = assay: Anti-pruritic activity in C57BL/6 mouse model of histamine-induced pruritus assessed as reduction in histamine-induced scratching at 100 mg/kg, po dosed 120 mins before test; format: functional; summary of the method: as §2
[24] = Cmax in rat at 10 mg/kg, po by LC-MS/MS method; format: ADME, organism-based; design: dose 10 mg/kg, route oral; conditions: in vivo
[25] = molecular target: Sodium channel protein type 9 subunit alpha (Homo sapiens, UniProt Q15858); assay: Displacement of (P)-1-(30-chloro-2-fluoro-5,50-dimethoxy-[1,10biphenyl]-4-yl)-N-(isoxazol-3-yl)-2-oxo-1,2-dihydroquinoline-6-sulfonamide[50-methoxy-C3H3] from human NaV1.7 expressed in HEK293 cell membranes incubated for 1 hr by beta counting method
Chain of Sodium channel protein type 9 subunit alpha (Homo sapiens, UniProt Q15858) (Q15858 whole entry): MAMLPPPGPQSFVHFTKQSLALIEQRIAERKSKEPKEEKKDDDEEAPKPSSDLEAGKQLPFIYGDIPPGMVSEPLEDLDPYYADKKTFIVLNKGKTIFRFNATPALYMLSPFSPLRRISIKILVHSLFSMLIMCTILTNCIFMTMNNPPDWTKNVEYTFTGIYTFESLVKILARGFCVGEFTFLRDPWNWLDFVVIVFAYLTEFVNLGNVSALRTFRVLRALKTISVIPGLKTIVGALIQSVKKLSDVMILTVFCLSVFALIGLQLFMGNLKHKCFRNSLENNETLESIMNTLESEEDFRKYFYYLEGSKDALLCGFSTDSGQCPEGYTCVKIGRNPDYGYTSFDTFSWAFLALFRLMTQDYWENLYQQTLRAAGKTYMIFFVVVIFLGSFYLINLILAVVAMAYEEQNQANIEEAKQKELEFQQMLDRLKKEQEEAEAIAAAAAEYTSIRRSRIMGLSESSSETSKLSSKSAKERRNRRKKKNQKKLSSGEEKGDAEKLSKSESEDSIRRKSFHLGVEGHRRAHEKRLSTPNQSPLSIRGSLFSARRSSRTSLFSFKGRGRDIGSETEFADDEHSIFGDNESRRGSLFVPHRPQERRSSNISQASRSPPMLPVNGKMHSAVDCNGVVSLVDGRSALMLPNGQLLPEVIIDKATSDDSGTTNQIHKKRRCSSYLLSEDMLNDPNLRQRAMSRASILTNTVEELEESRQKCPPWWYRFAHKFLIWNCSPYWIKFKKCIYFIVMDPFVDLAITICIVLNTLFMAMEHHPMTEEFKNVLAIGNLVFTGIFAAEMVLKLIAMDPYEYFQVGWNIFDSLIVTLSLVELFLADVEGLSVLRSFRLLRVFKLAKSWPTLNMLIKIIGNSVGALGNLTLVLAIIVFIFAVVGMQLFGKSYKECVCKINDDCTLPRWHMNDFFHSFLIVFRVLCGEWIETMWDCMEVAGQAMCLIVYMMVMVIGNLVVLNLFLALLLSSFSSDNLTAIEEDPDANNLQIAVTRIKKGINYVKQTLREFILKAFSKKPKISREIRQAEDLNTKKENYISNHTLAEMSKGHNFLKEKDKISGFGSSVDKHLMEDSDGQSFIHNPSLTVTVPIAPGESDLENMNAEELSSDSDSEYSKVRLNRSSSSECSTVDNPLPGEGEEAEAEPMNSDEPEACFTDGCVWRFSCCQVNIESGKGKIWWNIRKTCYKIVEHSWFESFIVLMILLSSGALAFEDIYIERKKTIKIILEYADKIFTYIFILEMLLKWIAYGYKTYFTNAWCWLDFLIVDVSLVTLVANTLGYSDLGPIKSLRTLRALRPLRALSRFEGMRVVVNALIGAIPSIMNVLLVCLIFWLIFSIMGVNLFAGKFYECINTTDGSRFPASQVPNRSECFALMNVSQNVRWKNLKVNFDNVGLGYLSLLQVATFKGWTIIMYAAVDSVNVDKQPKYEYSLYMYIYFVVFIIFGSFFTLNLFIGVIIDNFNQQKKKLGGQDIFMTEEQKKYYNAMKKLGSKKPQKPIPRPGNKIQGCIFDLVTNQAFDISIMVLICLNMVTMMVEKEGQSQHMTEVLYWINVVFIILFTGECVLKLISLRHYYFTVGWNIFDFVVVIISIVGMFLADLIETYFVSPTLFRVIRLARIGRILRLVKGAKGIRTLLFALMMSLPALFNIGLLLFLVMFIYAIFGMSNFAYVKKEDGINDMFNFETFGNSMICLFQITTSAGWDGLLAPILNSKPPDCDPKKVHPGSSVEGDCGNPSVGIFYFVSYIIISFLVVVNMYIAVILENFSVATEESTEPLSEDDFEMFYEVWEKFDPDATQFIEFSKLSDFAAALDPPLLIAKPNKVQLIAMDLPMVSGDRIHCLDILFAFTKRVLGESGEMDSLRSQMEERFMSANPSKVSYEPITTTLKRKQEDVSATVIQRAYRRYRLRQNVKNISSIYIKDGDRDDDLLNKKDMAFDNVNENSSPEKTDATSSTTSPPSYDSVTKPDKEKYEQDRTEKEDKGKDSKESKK
Summary of the method: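 Human NaV1.7 radioligand displacement using the tritiated 5'-methoxy-labelled dihydroquinoline sulfonamide ligand, which binds the VSDIV pocket.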

[26] = Cmax in mouse at 30 mg/kg, po by LC-MS/MS method; format: ADME, organism-based; design: dose 30 mg/kg, route oral; conditions: in vivo
[27] = molecular target: Sodium channel protein type 9 subunit alpha (Rattus norvegicus, UniProt O08562); assay: Inhibition of rat NaV1.7 by cell based whole cell voltage clamp method
Chain of Sodium channel protein type 9 subunit alpha (Rattus norvegicus, UniProt O08562) (O08562 whole entry): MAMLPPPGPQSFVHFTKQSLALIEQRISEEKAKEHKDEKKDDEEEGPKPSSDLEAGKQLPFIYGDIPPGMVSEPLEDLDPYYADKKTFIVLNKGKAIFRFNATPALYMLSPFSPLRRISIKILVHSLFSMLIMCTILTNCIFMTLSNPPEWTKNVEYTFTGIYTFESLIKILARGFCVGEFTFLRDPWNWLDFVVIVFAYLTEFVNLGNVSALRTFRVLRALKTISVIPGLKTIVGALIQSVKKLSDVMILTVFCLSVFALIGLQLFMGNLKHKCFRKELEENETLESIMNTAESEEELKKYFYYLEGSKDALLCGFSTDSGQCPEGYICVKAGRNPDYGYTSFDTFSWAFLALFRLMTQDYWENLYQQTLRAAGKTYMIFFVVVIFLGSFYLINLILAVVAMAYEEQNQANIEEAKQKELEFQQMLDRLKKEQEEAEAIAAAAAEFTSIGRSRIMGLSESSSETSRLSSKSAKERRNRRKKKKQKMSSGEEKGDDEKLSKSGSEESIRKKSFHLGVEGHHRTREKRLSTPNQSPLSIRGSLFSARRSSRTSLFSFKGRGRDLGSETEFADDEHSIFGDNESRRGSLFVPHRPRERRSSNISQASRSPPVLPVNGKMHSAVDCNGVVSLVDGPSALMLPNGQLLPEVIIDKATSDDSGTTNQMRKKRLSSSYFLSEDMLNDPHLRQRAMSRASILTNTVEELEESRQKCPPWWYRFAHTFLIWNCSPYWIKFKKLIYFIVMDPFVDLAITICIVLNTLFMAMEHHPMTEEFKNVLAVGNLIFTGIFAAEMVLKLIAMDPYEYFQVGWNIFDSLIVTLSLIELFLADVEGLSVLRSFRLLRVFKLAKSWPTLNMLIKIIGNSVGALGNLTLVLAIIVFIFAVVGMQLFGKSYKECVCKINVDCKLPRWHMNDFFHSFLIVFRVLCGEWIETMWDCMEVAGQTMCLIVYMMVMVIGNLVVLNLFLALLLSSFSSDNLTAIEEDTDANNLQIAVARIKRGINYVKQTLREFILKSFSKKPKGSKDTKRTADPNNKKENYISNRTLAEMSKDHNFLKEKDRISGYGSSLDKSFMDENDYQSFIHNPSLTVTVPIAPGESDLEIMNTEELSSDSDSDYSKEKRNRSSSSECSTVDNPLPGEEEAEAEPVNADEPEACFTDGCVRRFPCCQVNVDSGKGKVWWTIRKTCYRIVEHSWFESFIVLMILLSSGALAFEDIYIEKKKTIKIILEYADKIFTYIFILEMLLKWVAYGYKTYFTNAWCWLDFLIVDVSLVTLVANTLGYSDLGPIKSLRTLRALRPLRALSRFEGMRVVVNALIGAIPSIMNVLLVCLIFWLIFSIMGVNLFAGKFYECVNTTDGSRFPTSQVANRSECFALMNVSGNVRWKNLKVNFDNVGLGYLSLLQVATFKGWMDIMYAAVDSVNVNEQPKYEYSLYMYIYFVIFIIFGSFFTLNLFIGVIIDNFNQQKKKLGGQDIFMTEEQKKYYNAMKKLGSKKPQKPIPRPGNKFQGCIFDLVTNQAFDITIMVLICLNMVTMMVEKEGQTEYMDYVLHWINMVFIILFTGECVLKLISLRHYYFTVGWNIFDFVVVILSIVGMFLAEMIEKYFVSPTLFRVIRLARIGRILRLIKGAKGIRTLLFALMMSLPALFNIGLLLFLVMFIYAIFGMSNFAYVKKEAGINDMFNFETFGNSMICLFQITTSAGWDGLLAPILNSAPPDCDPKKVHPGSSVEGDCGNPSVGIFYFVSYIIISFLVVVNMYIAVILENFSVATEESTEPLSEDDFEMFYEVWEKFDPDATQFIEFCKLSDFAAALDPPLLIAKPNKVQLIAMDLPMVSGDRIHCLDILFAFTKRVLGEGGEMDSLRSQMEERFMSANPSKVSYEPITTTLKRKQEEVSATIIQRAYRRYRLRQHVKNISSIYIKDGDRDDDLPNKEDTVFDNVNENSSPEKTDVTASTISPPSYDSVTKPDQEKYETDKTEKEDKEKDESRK
Summary of the method: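 PatchXpress electrophysiology was run with a protocol giving about 20% channel inactivation. At least four concentrations at half-log spacing were applied one at a time, with washout, current recovery and holding voltage reset between each. Data were pooled from at least 10 cells, with 2–3 points per concentration, and fitted with a 4-parameter Hill curve to give one IC50.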

Rattus norvegicus [28] = assay: Analgesic activity in Sprague-Dawley rat model of formalin-induced nociception behavior assessed as reduction in formalin-evoked paw flinching at 10 mg/kg, po; format: functional; summary of the method: as §3
Rattus norvegicus [29] = assay: Analgesic activity in Sprague-Dawley rat model of formalin-induced nociception behavior assessed as reduction in formalin-evoked paw flinching at 100 mg/kg, po; format: functional; summary of the method: as §3
[30] = Ratio of unbound plasma concentration in C57BL/6 mouse model of formalin-induced nociception behavior at 60 mg/kg, po to IC50 for mouse Nav1.7 by whole cell voltage clamp method; summary of the method: as §5
Plasma [31] = assay: Plasma concentration in C57BL/6 mouse model of formalin-induced nociception behavior at 100 mg/kg, po; format: ADME, organism-based; conditions: in vivo; summary of the method: as §4
[32] = AUC (infinity) in rat at 10 mg/kg, po by LC-MS/MS method; format: ADME, organism-based; design: dose 10 mg/kg, route oral, time infinity; conditions: in vivo

Cp(f) (Plasma [1]): 0.18 µM
bioavailability [2]: 57%
concentration (Plasma [3]): 113 µM
concentration (Plasma [5]): 11 µM
inhibition [6]: inactive
half-life [7]: 9.8 h
concentration (Plasma [8]): 51 µM
Cp(f) (Plasma [10]): 0.62 µM
fraction unbound at 5 µM [11]: 0.015
concentration (Plasma [13]): 61 µM
fraction unbound at 5 µM [14]: 0.006
concentration (Plasma [15]): 109 µM
clearance [17]: 10 mL/min/kg
fraction unbound at 5 µM [18]: 0.015
inhibition [20]: inactive
AUC(0-inf) [21]: 1.8 µM·h
concentration (Plasma [22]): 1.7 µM
Cmax [24]: 0.95 to 0.99 µM
pIC50 [25]: 7.43
Cmax [26]: 58 µM
pIC50 [27]: 7.17
concentration (Plasma [31]): 150 µM
AUC(0-inf) [32]: 20 µM·h
SMILES: N#Cc1cc(C(F)(F)F)ccc1N1CCOc2cc(S(=O)(=O)Nc3nccs3)c(F)cc21
Ratio [4]: 1.3
MPE (Mus musculus [9]): 77%
Ratio [12]: 5
Ratio [16]: 10
MPE (Mus musculus [19]): 37%
MPE (Mus musculus [23]): 80%
MPE (Rattus norvegicus [28]): 17%
MPE (Rattus norvegicus [29]): 70%
Ratio [30]: 10
